Assay results from ChEMBL document CHEMBL3400126, “Benzo-fused lactams from a diversity-oriented synthesis (DOS) library as inhibitors of scavenger receptor BI (SR-BI)-mediated lipid uptake” (Bioorg Med Chem Lett, 2015).
In brackets after ≈: the same amount, converted by molar mass. Each block holds one compound with its values, some of them ahead of it. Activity calls are given as the source filed them. The rule behind the calls is not given here.

How the values were obtained:
[1] = biological target: T1, Scavenger receptor class B member 1 (Mus musculus) (UniProt Q61009); assay: Inhibition of mouse SR-B1 overexpressed in CHO cells assessed as inhibition of transfer of the fluorescent lipid DiI from HDL particles to cells at 1 uM after 3 hrs; assay type: cell-based
T1 sequence (whole entry): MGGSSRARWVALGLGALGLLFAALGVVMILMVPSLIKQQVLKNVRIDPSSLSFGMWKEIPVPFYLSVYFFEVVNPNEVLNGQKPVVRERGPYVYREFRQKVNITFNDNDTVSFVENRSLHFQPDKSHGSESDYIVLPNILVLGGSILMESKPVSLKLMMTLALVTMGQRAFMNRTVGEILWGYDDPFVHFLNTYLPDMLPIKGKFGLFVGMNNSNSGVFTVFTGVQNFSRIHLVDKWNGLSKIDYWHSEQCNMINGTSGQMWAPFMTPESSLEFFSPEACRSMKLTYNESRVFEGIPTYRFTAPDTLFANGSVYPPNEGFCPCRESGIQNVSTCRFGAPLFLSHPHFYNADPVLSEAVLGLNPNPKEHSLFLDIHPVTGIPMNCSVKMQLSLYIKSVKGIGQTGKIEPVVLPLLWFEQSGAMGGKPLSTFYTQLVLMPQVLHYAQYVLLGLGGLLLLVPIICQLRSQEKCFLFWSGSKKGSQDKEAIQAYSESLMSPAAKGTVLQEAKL

[2] = Aqueous solubility of the compound in PBS at pH 7.4 with 1 % DMSO after 24 hrs by UPLC-MS analysis; assay type: physicochemical; settings: for solubility at 24 h: PBS with 1% DMSO, pH 7.4; for solubility: buffer, pH 7.4, 24 h
[3] = biological target: T1, Scavenger receptor class B member 1 (Mus musculus); assay: (§1) Inhibition of mouse SR-B1 overexpressed in CHO cells assessed as inhibition of [3H]cholesteryl ester uptake into cells after 2 to 3 hrs by liquid scintillation counting; assay type: cell-based
In short: (§2)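 IdlA[mSR-BI] cells exposed to HDL carrying [³H]-labeled cholesteryl oleate ester; cellular uptake of [³H]CE measured across a compound dilution series, IC₅₀ from dose-response curve.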

[4] = biological target: T2, Scavenger receptor class B member 1 (Mus musculus, UniProt Q61009); assay: as §1; assay type: cell-based; in short: as §2
T2 sequence (Q61009 whole entry): T1 sequence (whole entry)

[5] = biological target: T2, Scavenger receptor class B member 1; assay: Inhibition of mouse SR-B1 overexpressed in CHO cells assessed as inhibition of transfer of the fluorescent lipid DiI from HDL particles to cells after 3 hrs; assay type: cell-based
In short: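 Primary assay: uptake of fluorescent lipid DiI from DiI-labeled HDL particles into IdlA[mSR-BI] cells, i.e. CHO cells overexpressing mouse SR-BI. Read-out is cell-associated DiI fluorescence. Compounds that quenched DiI-HDL fluorescence in a dose-dependent manner were excluded by counterscreen. 1 μM BLT-1 served as positive control.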

CHO = assay: Cytotoxicity against CHO cells after 24 hrs by CellTiterGlo assay; assay type: cell-based, Cricetulus griseus; settings: chinese hamster
In short: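 IdlA[mSR-BI] cells (CHO overexpressing mouse SR-BI) incubated with compound for 24 h; cellular ATP levels read by CellTiter-Glo luminescence.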

[6] = Plasma protein binding in human at 5 uM after 5 hrs by equilibrium dialysis; assay type: ADME, cell-free; settings: read-out: PPB (converted)
In short: (§3)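 Fraction bound to plasma proteins measured separately in human and mouse plasma.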

[7] = biological target: T2, Scavenger receptor class B member 1; assay: Activity at mouse SR-B1 overexpressed in CHO cells assessed as enhancement of binding of ALexa-488-labeled HDL particles to cells after 3 hrs
L-type calcium channel = L-type calcium channel (Homo sapiens, UniProt O60840+Q01668+Q13698+Q13936); assay: Inhibition of L-type calcium channel (unknown origin) at 10 uM
[8] = Stability in mouse plasma assessed as compound remaining at 5 uM after 5 hrs by UPLC-MS analysis; assay type: ADME, cell-free; settings: read-out: Stability
In short: (§4)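 Compound incubated 5 h in human or mouse plasma; percent parent remaining determined.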

[9] = Stability in human plasma assessed as compound remaining at 5 uM after 5 hrs by UPLC-MS analysis; assay type: ADME, cell-free; settings: read-out: Stability; in short: as §4
[10] = Stability in mouse liver microsomes assessed as compound remaining at 1 uM after 1 hr by UHPLC-MS analysis; assay type: ADME; settings: read-out: Stability
In short: (§5)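 Compound incubated 1 h with mouse or human liver microsomes; percent parent remaining determined.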

[11] = Plasma protein binding in mouse at 5 uM after 5 hrs by equilibrium dialysis; assay type: ADME, cell-free; settings: read-out: PPB (converted); in short: as §3
[12] = biological target: T1, Scavenger receptor class B member 1 (Mus musculus); assay: Inhibition of mouse SR-B1 overexpressed in CHO cells assessed as inhibition of receptor-mediated Alexa-594-labeled transferrin endocytosis up to 35 uM; assay type: cell-based
In short: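 Receptor-mediated endocytosis in IdlA[mSR-BI] cells followed by uptake of Alexa-594-labeled transferrin, compound tested at concentrations up to 35 μM.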

[13] = Stability in human liver microsomes assessed as compound remaining at 1 uM after 1 hr by UHPLC-MS analysis; assay type: ADME; settings: read-out: Stability; in short: as §5

Compound: CCCCCCC1CCC/C1=N\NC(N)=S (stereo not drawn)
- inhibition [1]: > 70%

Compound: COCC(=O)n1ccc2cc(-c3csc(NC(=O)c4cc(OC)cc(OC)c4)n3)ccc21
- solubility at 24 h [2]: 0.57 µM (≈ 0.257 µg/mL)
- inhibition [3]: Active

Compound: C[C@H](C(=O)NC1CCCC1)N(C(=O)Cn1nnc(-c2ccc3c(c2)OCO3)n1)C1CCCCC1
- IC50 [4]: 0.005 µM

Compound: COc1c(NC(=O)C(=O)c2ccc(OCCN3CCOCC3)c3ccccc23)cc(C(C)(C)C)cc1NS(C)(=O)=O [ITX-5061]
- IC50 [4]: 0.77 µM

Continued, in another order:

- IC50 [5]: 6.4 µM
- solubility [2]: 79 µM (≈ 49.2 µg/mL)
Compound: C[C@@H]1CN([C@H](C)CO)C(=O)c2cc(NC(=O)Cc3cn(C)c4ccccc34)ccc2O[C@H]1CN(C)S(=O)(=O)c1cn(C)cn1
- Activity (CHO): Non-toxic

- IC50 [5]: 0.18 µM
- solubility [2]: 0.1 µM (≈ 0.0653 µg/mL)
Compound: C[C@@H]1CN([C@H](C)CO)C(=O)c2cc(NC(=O)Cc3cn(C)c4ccccc34)ccc2O[C@H]1CN(C)S(=O)(=O)c1ccc(Cl)cc1
- Activity (CHO): Non-toxic

- fraction unbound at 5 h, 5 µM [6]: 0.055
- EC50 [7]: 0.4 µM
- inhibition at 10 µM (L-type calcium channel): 19%
- remaining at 5 h, 5 µM [8]: > 99%
- remaining at 5 h, 5 µM [9]: > 99%
- solubility at 24 h [2]: 79 µM (≈ 44.8 µg/mL)
- remaining at 1 h, 1 µM [10]: 25%
- IC50 [4]: 0.25 µM
- fraction unbound at 5 h, 5 µM [11]: 0.053
- inhibition [12]: inactive
- remaining at 1 h, 1 µM [13]: 10%
Compound: CC(C)NC(=O)Nc1ccc2c(c1)C(=O)N([C@H](C)CO)C[C@@H](C)[C@H](CN(C)S(=O)(=O)c1ccc(Cl)cc1)O2
- Activity (CHO): Non-toxic
